Source: ChEMBL document CHEMBL4689842, “EUbOPEN Chemogenomics Library wave 1” (2021)
Where “and” joins values, the source holds several entries; their conditions need not be identical. Identical values can stand only once.

Experiments:
Format in all cases: toxicity, cell-based
[1] = tested on: HEK-293T; assay: Multiplex assay against HEK293T; settings: human, 10 µM, compound concentration 10 uM
Summary of the method: (§1)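 On a CQ1 microscope at 37°C and 5% CO2, live cells were imaged after compound addition. They had been stained at seeding with Hoechst33342, BioTracker Green Microtubule Cytoskeleton Dye, MitoTracker Red and Annexin V Alexa Fluor 680. CellPathfinder machine-learning gating assigned cells to Hoechst high-intensity objects or normal cells, normal cells to healthy, pyknosed or fragmented nuclei, and pyknosed cells to mitotic or apoptotic. Tubulin, mitochondrial-mass and membrane-permeability phenotypes are per cents of healthy-nucleus cells.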

[2] = tested on: Fibroblast; assay: Incucyte cell viability with human fibroblast; settings: 10 µM, compound concentration 10 uM; note: filed as whole numbers so only -1 and 0 and 1 occur
[3] = tested on: Fibroblast; assay: Multiplex assay against human fibroblast; settings: 10 µM, compound concentration 10 uM; summary of the method: as §1
[4] = tested on: U2OS; assay: Multiplex assay against U2OS; settings: human, 10 µM, compound concentration 10 uM; summary of the method: as §1
[5] = tested on: U2OS; assay: Incucyte cell viability with U2OS; settings: human, 10 µM, compound concentration 10 uM; note: filed as whole numbers so only -1 and 0 and 1 occur
[6] = tested on: HEK-293T; assay: Incucyte cell viability with HEK293T; settings: human, 10 µM, compound concentration 10 uM; note: filed as whole numbers so only -1 and 0 and 1 occur
[7] = 0 h, replicate number 1, timepoint 0 hours
[8] = 6 h, replicate number 1, timepoint 6 hours
[9] = 12 h, replicate number 1, timepoint 12 hours
[10] = 18 h, replicate number 1, timepoint 18 hours
[11] = 24 h, replicate number 1, timepoint 24 hours

`CCN1CCN(Cc2ccc(NC(=O)c3ccc(C)c(Oc4ccnc5[nH]ccc45)c3)cc2C(F)(F)F)CC1.Cl.Cl.Cl.O` was tested, and the “Population Apoptotic (%)” value ([1]; 12 h, replicate 1) was 19% and 50%, the “Population Fragmented Nuclei (%)” value ([1]; 12 h, replicate 1) was 21% and 19% and the “Population Healthy Nuclei (%)” value ([1]; 12 h, replicate 1) was 47% and 20%. The “Population Hoechst High Intensity Objects (%)” value ([1]; 12 h, replicate 1) was 20% and 25%, the “Population Membrane Permeable-Phenotype (%)” value ([1]; 12 h, replicate 1) was 5% and 7% and the “Population Mitotic Cells (%)” value ([1]; 12 h, replicate 1) was 80% and 49%. For the same compound, the “Population Normal (%)” value ([1]; 12 h, replicate 1) was 79% and 74%, the “Population Pyknosed Nuclei (%)” value ([1]; 12 h, replicate 1) was 31% and 60% and the “Total Cell Count” value ([1]; 12 h, replicate 1) was 451 and 581. The “Population Fragmented Nuclei (%)” value ([1]; 12 h, replicate 2) was 3% and 6%, the “Population Healthy Nuclei (%)” value ([1]; 12 h, replicate 2) was 66% and 86% and the “Population Hoechst High Intensity Objects (%)” value ([1]; 12 h, replicate 2) was 5% and 2%. The “Population Membrane Permeable-Phenotype (%)” value ([1]; 12 h, replicate 2) was 2% and 1%, the “Population Mitotic Cells (%)” value ([1]; 12 h, replicate 2) was 47% and 87% and the “Population Normal (%)” value ([1]; 12 h, replicate 2) was 94% and 97%. The “Total Cell Count” value ([1]; 12 h, replicate 2) was 837 and 1347, the “Population Fragmented Nuclei (%)” value ([1]; 24 h, replicate 1) was 21% and 23% and the “Population Healthy Nuclei (%)” value ([1]; 24 h, replicate 1) was 25% and 58%. For the same compound, the “Population Hoechst High Intensity Objects (%)” value ([1]; 24 h, replicate 1) was 29% and 13%, the “Population Membrane Permeable-Phenotype (%)” value ([1]; 24 h, replicate 1) was 8% and 7% and the “Population Normal (%)” value ([1]; 24 h, replicate 1) was 70% and 86%. For the same compound, the “Total Cell Count” value ([1]; 24 h, replicate 1) was 528 and 497, the “Population Healthy Nuclei (%)” value ([1]; 24 h, replicate 2) was 71% and 83% and the “Population Hoechst High Intensity Objects (%)” value ([1]; 24 h, replicate 2) was 6% and 5%. For the same compound, the “Population Membrane Permeable-Phenotype (%)” value ([1]; 24 h, replicate 2) was 1% and 3%, the “Population Mitotic Cells (%)” value ([1]; 24 h, replicate 2) was 32% and 91% and the “Population Normal (%)” value ([1]; 24 h, replicate 2) was 93% and 94%. For the same compound, the “Total Cell Count” value ([1]; 24 h, replicate 2) was 779 and 2092, the “Growth Rate” value [2, 7] was 0 and the “Growth Rate” value [2, 8] was 1. For the same compound, the “Growth Rate” value [2, 9] was 0, the “Growth Rate” value [2, 10] was 0 and the “Growth Rate” value [2, 11] was 0. For the same compound, the “Population Apoptotic (%)” value ([3]; 12 h, replicate 1) was 75% and 44%, the “Population Fragmented Nuclei (%)” value ([3]; 12 h, replicate 1) was 42% and 25% and the “Population Healthy Nuclei (%)” value ([3]; 12 h, replicate 1) was 42% and 50%. For the same compound, the “Population Hoechst High Intensity Objects (%)” value ([3]; 12 h, replicate 1) was 20%, the “Population Membrane Permeable-Phenotype (%)” value ([3]; 12 h, replicate 1) was 6% and 2% and the “Population Mitochondria Different-Phenotype (%)” value ([3]; 12 h, replicate 1) was 8%. For the same compound, the “Population Mitotic Cells (%)” value ([3]; 12 h, replicate 1) was 25% and 55%, the “Population Normal (%)” value ([3]; 12 h, replicate 1) was 79% and the “Population Pyknosed Nuclei (%)” value ([3]; 12 h, replicate 1) was 14% and 25%. The “Population Tubulin-Different-Phenotype (%)” value ([3]; 12 h, replicate 1) was 13% and 25%, the “Total Cell Count” value ([3]; 12 h, replicate 1) was 169 and 323 and the “Population Fragmented Nuclei (%)” value ([3]; 12 h, replicate 2) was 74% and 45%. For the same compound, the “Population Healthy Nuclei (%)” value ([3]; 12 h, replicate 2) was 23% and 34%, the “Population Hoechst High Intensity Objects (%)” value ([3]; 12 h, replicate 2) was 36% and 41% and the “Population Membrane Permeable-Phenotype (%)” value ([3]; 12 h, replicate 2) was 18% and 0%. For the same compound, the “Population Mitochondria Different-Phenotype (%)” value ([3]; 12 h, replicate 2) was 0% and 12%, the “Population Mitotic Cells (%)” value ([3]; 12 h, replicate 2) was 100% and 44% and the “Population Normal (%)” value ([3]; 12 h, replicate 2) was 63% and 58%. For the same compound, the “Population Tubulin-Different-Phenotype (%)” value ([3]; 12 h, replicate 2) was 18% and 37%, the “Total Cell Count” value ([3]; 12 h, replicate 2) was 74 and 79 and the “Population Apoptotic (%)” value ([3]; 24 h, replicate 1) was 76% and 41%. For the same compound, the “Population Fragmented Nuclei (%)” value ([3]; 24 h, replicate 1) was 45% and 29%, the “Population Healthy Nuclei (%)” value ([3]; 24 h, replicate 1) was 46% and the “Population Hoechst High Intensity Objects (%)” value ([3]; 24 h, replicate 1) was 23% and 52%. The “Population Membrane Permeable-Phenotype (%)” value ([3]; 24 h, replicate 1) was 5% and 2%, the “Population Mitochondria Different-Phenotype (%)” value ([3]; 24 h, replicate 1) was 13% and 14% and the “Population Mitotic Cells (%)” value ([3]; 24 h, replicate 1) was 23% and 58%. The “Population Normal (%)” value ([3]; 24 h, replicate 1) was 76% and 47%, the “Population Pyknosed Nuclei (%)” value ([3]; 24 h, replicate 1) was 8% and 23% and the “Population Tubulin-Different-Phenotype (%)” value ([3]; 24 h, replicate 1) was 20% and 32%. For the same compound, the “Total Cell Count” value ([3]; 24 h, replicate 1) was 210 and 306, the “Population Apoptotic (%)” value ([3]; 24 h, replicate 2) was 50% and 30% and the “Population Fragmented Nuclei (%)” value ([3]; 24 h, replicate 2) was 59% and 50%. For the same compound, the “Population Healthy Nuclei (%)” value ([3]; 24 h, replicate 2) was 36% and 19%, the “Population Hoechst High Intensity Objects (%)” value ([3]; 24 h, replicate 2) was 38% and 40% and the “Population Mitotic Cells (%)” value ([3]; 24 h, replicate 2) was 50% and 69%. For the same compound, the “Population Normal (%)” value ([3]; 24 h, replicate 2) was 61% and 60%, the “Population Tubulin-Different-Phenotype (%)” value ([3]; 24 h, replicate 2) was 41% and 50% and the “Total Cell Count” value ([3]; 24 h, replicate 2) was 76 and 70. For the same compound, the “Population Apoptotic (%)” value ([4]; 12 h, replicate 1) was 66% and 38%, the “Population Healthy Nuclei (%)” value ([4]; 12 h, replicate 1) was 34% and 87% and the “Population Hoechst High Intensity Objects (%)” value ([4]; 12 h, replicate 1) was 7% and 4%. The “Population Membrane Permeable-Phenotype (%)” value ([4]; 12 h, replicate 1) was 18% and 17%, the “Population Mitotic Cells (%)” value ([4]; 12 h, replicate 1) was 33% and 61% and the “Population Normal (%)” value ([4]; 12 h, replicate 1) was 92% and 95%. The “Total Cell Count” value ([4]; 12 h, replicate 1) was 219 and 182, the “Population Fragmented Nuclei (%)” value ([4]; 12 h, replicate 2) was 17% and 9% and the “Population Healthy Nuclei (%)” value ([4]; 12 h, replicate 2) was 40% and 83%. For the same compound, the “Population Hoechst High Intensity Objects (%)” value ([4]; 12 h, replicate 2) was 14% and 11%, the “Population Membrane Permeable-Phenotype (%)” value ([4]; 12 h, replicate 2) was 20% and 10% and the “Population Mitotic Cells (%)” value ([4]; 12 h, replicate 2) was 30% and 87%. For the same compound, the “Population Normal (%)” value ([4]; 12 h, replicate 2) was 85% and 88%, the “Population Pyknosed Nuclei (%)” value ([4]; 12 h, replicate 2) was 42% and the “Total Cell Count” value ([4]; 12 h, replicate 2) was 113 and 91. The “Population Apoptotic (%)” value ([4]; 24 h, replicate 1) was 37%, the “Population Normal (%)” value ([4]; 24 h, replicate 1) was 79% and 98% and the “Population Pyknosed Nuclei (%)” value ([4]; 24 h, replicate 1) was 10%. For the same compound, the “Population Tubulin-Different-Phenotype (%)” value ([4]; 24 h, replicate 1) was 10%, the “Total Cell Count” value ([4]; 24 h, replicate 1) was 255 and 248 and the “Population Apoptotic (%)” value ([4]; 24 h, replicate 2) was 90% and 58%. For the same compound, the “Population Fragmented Nuclei (%)” value ([4]; 24 h, replicate 2) was 16% and 11%, the “Population Hoechst High Intensity Objects (%)” value ([4]; 24 h, replicate 2) was 23% and 18% and the “Population Normal (%)” value ([4]; 24 h, replicate 2) was 76% and 81%. For the same compound, the “Total Cell Count” value ([4]; 24 h, replicate 2) was 133 and 117, the “Growth Rate” value [5, 7] was 0 and the “Growth Rate” value [5, 8] was 0. For the same compound, the “Growth Rate” value ([5]; 6 h, replicate number 2, timepoint 6 hours) was 1, the “Growth Rate” value [5, 9] was 0 and the “Growth Rate” value [5, 10] was 0. The “Growth Rate” value [5, 11] was 0, the “Growth Rate” value ([6]; 0 h, replicate number 2, timepoint 0 hours) was 0 and the “Growth Rate” value [6, 8] was 0. The “Growth Rate” value [6, 9] was 0, the “Growth Rate” value [6, 10] was 0 and the “Growth Rate” value [6, 11] was 0.
